Results on one compound are retold here after ChEMBL document CHEMBL4014347, “Targeting Mycolic Acid Transport by Indole-2-carboxamides for the Treatment of Mycobacterium abscessus Infections” (J Med Chem, 2017).

In brackets after ≈: the same amount, converted by molar mass. Activity calls are given as the source filed them. The rule behind the calls is not given here.

One series deals with Cytochrome P450 2D6 (Homo sapiens, UniProt P10635). Briefly: Inhibition of CYP2D6 in human liver microsomes preincubated for 5 mins followed by NADPH addition measured after 10 mins by LC-MS/MS analysis. Format: ADME. A general note: Liver microsomes are vesicles of endoplasmic reticulum, rich in cytochrome P450 enzymes.
Series [1] deals with Mycobacteroides abscessus. The experiment in a line: Inhibition of MmpL3 in Mycobacterium abscessus CIP104536 smooth variant assessed as reduction in arabinogalactan mycolation preincubated for 1 hr followed by [14C]acetic acid addition measured after 2 hrs by TLC based autoradiography analysis. An outline of the steps:
(§1)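 Exponential cultures in 7H9 with OADC exposed to increasing drug concentrations for 1 h at 37 °C with agitation, then labelled with 1 μCi/mL [14C]acetate (56 mCi/mmol) for 2 h; apolar lipids (TMM, TDM) run on TLC in chloroform/methanol/water 40:8:1; MAME and arabinogalactan-bound mycolates in petroleum ether/acetone 95:5; autoradiography.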

The test system of series [2] is Mycobacteroides abscessus. The experiment in a line: Antibacterial activity against non CF patient derived Mycobacterium abscessus subsp. abscessus isolate CIP104536 rough variant after 3 to 5 days by two fold serial dilution method. Format: functional. An outline of the steps:
(§2)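 Broth microdilution in cation-adjusted Mueller−Hinton broth per CLSI; inoculum 5 × 10^6 CFU/mL of exponential-phase bacteria; two-fold serial dilutions, solvent-only wells as control; 30 °C for 3−5 days; MIC read visually and confirmed by absorbance at 560 nm; triplicate on three independent occasions.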

Series [3] deals with Liver. The experiment in a line: Intrinsic clearance in mouse liver microsomes at 0.5 uM in presence of NADPH by LC-MS/MS analysis. Format: ADME, microsome. An outline of the steps:
(§3)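 Compound (0.5 μM) incubated with mouse or rat liver microsomes plus NADPH regenerating system; aliquots every 3 min over 30 min analysed for parent by LC-MS/MS; monoexponential decay rate normalized to microsomal protein, expressed as mL/min/g liver.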

In series [4] the test system is Mycobacteroides abscessus. Briefly: Antibacterial activity against non CF patient derived Mycobacterium abscessus subsp. abscessus isolate 3022 rough variant after 3 to 5 days by two fold serial dilution method. Format: functional. An outline of the steps:
as §2

Series [5] concerns Mycobacteroides abscessus. Briefly: Antibacterial activity against Addison's disease patient derived Mycobacterium abscessus subsp. massiliense isolate CIP108297 rough variant after 3 to 5 days by two fold serial dilution method. Format: functional. An outline of the steps:
as §2

Series [6] is described as follows: Antibacterial activity against CF patient derived Mycobacterium abscessus subsp. bolletii isolate 112 rough variant after 3 to 5 days by two fold serial dilution method. To be noted: Mycobacteroides abscessus. Format: functional. An outline of the steps:
as §2

For another series, the target named is T1, CYP2C8 (Homo sapiens, UniProt P10632).
T1 sequence (P10632 whole entry): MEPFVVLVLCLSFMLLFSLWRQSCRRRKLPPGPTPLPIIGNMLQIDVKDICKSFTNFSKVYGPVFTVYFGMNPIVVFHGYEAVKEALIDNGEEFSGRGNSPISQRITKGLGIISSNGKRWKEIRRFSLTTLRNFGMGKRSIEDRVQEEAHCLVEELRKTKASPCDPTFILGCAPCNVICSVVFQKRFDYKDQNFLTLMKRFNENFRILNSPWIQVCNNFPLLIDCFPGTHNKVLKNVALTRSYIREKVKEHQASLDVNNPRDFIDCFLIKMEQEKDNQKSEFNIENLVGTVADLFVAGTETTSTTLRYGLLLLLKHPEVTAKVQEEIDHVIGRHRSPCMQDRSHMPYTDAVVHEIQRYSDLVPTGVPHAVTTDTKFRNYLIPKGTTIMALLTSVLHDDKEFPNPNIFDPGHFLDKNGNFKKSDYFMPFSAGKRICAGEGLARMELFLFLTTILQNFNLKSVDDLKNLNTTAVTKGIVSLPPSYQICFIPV
Briefly: Inhibition of CYP2C8 in human liver microsomes preincubated for 5 mins followed by NADPH addition at 10 uM measured after 10 mins by LC-MS/MS analysis relative to control. Format: ADME.

Series [7] concerns Liver. Briefly: Intrinsic clearance in rat liver microsomes at 0.5 uM in presence of NADPH by LC-MS/MS analysis. Format: ADME, microsome. An outline of the steps:
as §3

The test system of series [8] is Mycobacteroides abscessus. Briefly: Antibacterial activity against CF patient derived Mycobacterium abscessus subsp. abscessus isolate 2069 smooth variant after 3 to 5 days by two fold serial dilution method. Format: functional. An outline of the steps:
as §2

The subject of series [9] is Mycobacteroides abscessus. The experiment in a line: Antibacterial activity against CF patient derived Mycobacterium abscessus subsp. abscessus isolate 3321 smooth variant after 3 to 5 days by two fold serial dilution method. Format: functional. In outline:
as §2

In series [10] the test system is Mycobacteroides abscessus. Briefly: Antibacterial activity against Mycobacterium abscessus CIP104536 smooth variant harboring pMV261 MAB_4508 wild type at 0.5 to 1 ug/ml after 3 days. Format: functional. In outline:
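M. abscessus overexpressing wild-type or A309P MAB_4508 from pMV261 plated on 7H10 agar with 10% OADC containing drug; plates incubated at 30 °C for 3 days before growth inspection.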

Another series deals with Cytochrome P450 2C9 (Homo sapiens, UniProt P11712). Briefly: Inhibition of CYP2C9 in human liver microsomes preincubated for 5 mins followed by NADPH addition measured after 10 mins by LC-MS/MS analysis. Format: ADME.
The test system of series [11] is Mycobacteroides abscessus. The experiment in a line: Antibacterial activity against Mycobacterium abscessus CIP104536 smooth variant infected in PMA activated THP-1 macrophages assessed as reduction in viable colony forming unit at 3 ug/ml measured upto 4 days post treatment. Format: functional. An outline of the steps: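 THP-1 cells in RPMI with 10% FBS, differentiated with 20 ng/mL PMA for 48 h at 37 °C; infected at MOI 1:2 for 2 h under 5% CO2; washed, 200 μg/mL amikacin for 1 h, washed; drug medium renewed daily; lysed in 1% Triton X100 at 0, 48, 96 h and plated for CFU; triplicates, two independent experiments.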

Series [12] deals with Mycobacteroides abscessus. Briefly: Inhibition of MmpL3 A309P mutant in Mycobacterium abscessus CIP104536 smooth variant harboring pMV261 MAB_4508_A309P mutant assessed as reduction in trehalose monomycolate transport at 6.2 ug/ml preincubated for 1 hr followed by [14C]acetic acid addition measured after 2 hrs by TLC based autoradiography analysis. In outline: as §1
Series [13] is described as follows: Antibacterial activity against CF patient derived Mycobacterium abscessus subsp. bolletii isolate 114 smooth variant after 3 to 5 days by two fold serial dilution method. Format: functional. To be noted: Mycobacteroides abscessus. An outline of the steps: as §2
A further series deals with T2, CYP1A2 (Homo sapiens, UniProt P05177).
T2 sequence (P05177 whole entry): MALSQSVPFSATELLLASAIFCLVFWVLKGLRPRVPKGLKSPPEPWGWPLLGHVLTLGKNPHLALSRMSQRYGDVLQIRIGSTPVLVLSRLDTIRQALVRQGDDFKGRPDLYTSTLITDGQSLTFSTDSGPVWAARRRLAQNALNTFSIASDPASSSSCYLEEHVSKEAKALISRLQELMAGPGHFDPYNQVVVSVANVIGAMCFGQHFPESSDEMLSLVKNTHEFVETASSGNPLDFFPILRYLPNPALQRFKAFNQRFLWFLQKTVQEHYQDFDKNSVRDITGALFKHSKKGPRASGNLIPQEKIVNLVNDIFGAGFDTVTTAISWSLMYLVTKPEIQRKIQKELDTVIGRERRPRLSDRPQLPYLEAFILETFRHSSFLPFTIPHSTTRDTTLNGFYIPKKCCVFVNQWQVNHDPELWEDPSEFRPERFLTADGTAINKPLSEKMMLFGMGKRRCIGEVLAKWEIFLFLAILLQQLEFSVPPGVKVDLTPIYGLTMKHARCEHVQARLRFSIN
The experiment in a line: Inhibition of CYP1A2 in human liver microsomes preincubated for 5 mins followed by NADPH addition at 10 uM measured after 10 mins by LC-MS/MS analysis relative to control. Format: ADME.

Sequence of Cytochrome P450 2C9 (P11712 whole entry): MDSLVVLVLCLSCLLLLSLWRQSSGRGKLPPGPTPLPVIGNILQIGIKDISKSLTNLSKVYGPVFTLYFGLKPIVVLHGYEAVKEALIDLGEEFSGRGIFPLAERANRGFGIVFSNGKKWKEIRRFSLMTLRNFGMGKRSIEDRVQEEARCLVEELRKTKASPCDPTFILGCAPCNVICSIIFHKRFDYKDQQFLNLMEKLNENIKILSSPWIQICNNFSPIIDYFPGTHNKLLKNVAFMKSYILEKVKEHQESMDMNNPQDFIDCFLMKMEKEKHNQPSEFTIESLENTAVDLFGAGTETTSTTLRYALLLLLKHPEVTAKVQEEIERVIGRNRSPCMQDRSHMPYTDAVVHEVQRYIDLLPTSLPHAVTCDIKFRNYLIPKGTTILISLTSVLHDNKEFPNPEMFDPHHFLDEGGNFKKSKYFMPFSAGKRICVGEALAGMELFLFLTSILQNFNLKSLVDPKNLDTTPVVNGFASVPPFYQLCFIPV
Sequence of Cytochrome P450 2D6 (P10635 whole entry): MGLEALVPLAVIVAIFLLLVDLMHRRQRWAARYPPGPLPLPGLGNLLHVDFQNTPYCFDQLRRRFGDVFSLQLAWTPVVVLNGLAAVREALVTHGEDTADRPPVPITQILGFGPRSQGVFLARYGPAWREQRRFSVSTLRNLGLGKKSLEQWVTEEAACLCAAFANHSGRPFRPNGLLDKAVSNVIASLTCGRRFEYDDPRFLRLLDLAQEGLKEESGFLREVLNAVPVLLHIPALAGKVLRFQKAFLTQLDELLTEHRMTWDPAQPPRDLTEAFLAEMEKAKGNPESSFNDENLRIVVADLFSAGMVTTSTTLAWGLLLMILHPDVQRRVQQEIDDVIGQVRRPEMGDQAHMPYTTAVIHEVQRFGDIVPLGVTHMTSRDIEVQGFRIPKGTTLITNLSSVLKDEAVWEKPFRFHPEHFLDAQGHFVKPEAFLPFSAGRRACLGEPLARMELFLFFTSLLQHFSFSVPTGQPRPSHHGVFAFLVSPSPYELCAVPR

Turning to `O=C(NC1CCCCCC1)c1cc2c(Cl)cc(Cl)cc2[nH]1`, the 50% inhibitory concentration (IC50) against Cytochrome P450 2D6 and against Cytochrome P450 2C9 was at most 20 µM throughout. Further, the inhibition result in [1] was “Dose-dependent effect”. The MIC in series [2], in series [4], in [5], in [6], in [8] and in series [9] was 0.125 µg/mL (≈ 0.384 µM) each time. This compound also registered an MIC in series [13] of 0.125 µg/mL (≈ 0.384 µM). For the same compound, the CLH was determined as 4.8 mL/min/g in the series with Liver [3] and 6.3 mL/min/g in the series on Liver [7]. In addition, the inhibition at 10 min, 10 µM came out at 20% on CYP2C8 and 19% against CYP1A2. Moreover, the result in series [10] and in series [11] was Active. Also, in series [12], the inhibition result is “Active”.

A word on the IC50: it is the midpoint of a concentration-inhibition curve. The low end stands for greater potency in that assay, the high end for weaker potency in that assay. The inhibition is the drop in the measured response relative to a control, in per cent. In general, MIC refers to the lowest concentration found to suppress growth. High values mean a less susceptible organism, low ones a more susceptible organism.
